# Assay results pooled from the literature.
# Lines come from different studies, so protocols differ.
# Target: Ephrin type-A receptor 8 (EPHA8, Homo sapiens, UniProt P29322)
# One construct used (P29322 1-1005): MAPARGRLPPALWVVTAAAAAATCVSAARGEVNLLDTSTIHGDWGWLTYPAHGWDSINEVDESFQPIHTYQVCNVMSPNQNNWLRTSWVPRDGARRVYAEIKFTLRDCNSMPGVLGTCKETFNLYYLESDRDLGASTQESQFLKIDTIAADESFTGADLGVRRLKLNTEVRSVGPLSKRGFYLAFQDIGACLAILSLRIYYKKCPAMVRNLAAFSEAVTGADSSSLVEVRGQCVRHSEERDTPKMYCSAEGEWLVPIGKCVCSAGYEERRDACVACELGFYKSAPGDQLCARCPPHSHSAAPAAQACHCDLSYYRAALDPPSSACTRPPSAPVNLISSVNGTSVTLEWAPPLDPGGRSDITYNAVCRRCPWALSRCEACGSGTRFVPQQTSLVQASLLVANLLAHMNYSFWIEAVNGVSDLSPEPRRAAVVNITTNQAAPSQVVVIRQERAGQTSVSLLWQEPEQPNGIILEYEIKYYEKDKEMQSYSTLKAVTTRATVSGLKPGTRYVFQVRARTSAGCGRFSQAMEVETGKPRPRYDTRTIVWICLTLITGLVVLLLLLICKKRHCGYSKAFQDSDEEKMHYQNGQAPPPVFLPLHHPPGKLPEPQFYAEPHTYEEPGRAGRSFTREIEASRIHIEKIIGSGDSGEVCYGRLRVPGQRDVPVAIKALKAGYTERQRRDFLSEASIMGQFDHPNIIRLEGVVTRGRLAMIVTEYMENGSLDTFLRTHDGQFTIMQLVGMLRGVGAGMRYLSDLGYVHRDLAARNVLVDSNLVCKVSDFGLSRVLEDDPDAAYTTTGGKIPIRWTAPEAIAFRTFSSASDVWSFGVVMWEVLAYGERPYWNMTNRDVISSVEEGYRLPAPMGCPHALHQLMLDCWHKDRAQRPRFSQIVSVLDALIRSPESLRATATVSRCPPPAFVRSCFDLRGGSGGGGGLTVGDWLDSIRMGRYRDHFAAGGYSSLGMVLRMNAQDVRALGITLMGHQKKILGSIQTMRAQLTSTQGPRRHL
SMILES,read-out,mode,method,tested at,quantity,result
Cc1ccc(C(=O)Nc2ccc(CN3CCN(C)CC3)c(C(F)(F)F)c2)cc1C#Cc1cnc2cccnn12,cell-free assay,,,23.5 nM,remaining signal,0.9%
CNC(=O)c1cc(Oc2ccc(NC(=O)Nc3ccc(Cl)c(C(F)(F)F)c3)cc2)ccn1,enzyme activity,inhibitor,,0.3 µM,inhibition,23%
CC(C)(C)c1nc(-c2cccc(NS(=O)(=O)c3c(F)cccc3F)c2F)c(-c2ccnc(N)n2)s1,enzyme activity,inhibitor,radiometric,1 µM,remaining activity,105%
O=C1CCc2cc(Nc3cc(OC4CCOCC4)c([N+](=O)[O-])cc3Cl)ccc2N1,cell-free assay,,competition with immobilised ligand,1 µM,remaining binding,100%
Clc1ccc(Nc2nnc(Cc3ccncc3)c3ccccc23)cc1,cell-free assay,,,0.5 µM,remaining signal,100%
c1ccc(N2CCN(Cc3nc4ccccc4[nH]3)CC2)nc1,cell-free assay,,competition with immobilised ligand,1 µM,remaining binding,100%
CC/C(=N\NC(=O)NCc1cccc(O)c1)c1ccc(O)c(C)c1O,enzyme activity,inhibitor,,0.1 µM,inhibition,-0.5%
O=C1Nc2ccc(Cl)cc2C1=Cc1cc(Cl)c(O)c(Cl)c1,cell-free assay,,,0.5 µM,remaining signal,91.5%
O=C(NC[C@@H]1[C@H]2CN(C(=O)OCc3cc(C(F)(F)F)cc(C(F)(F)F)c3)C[C@@H]12)c1ccc2[nH]nnc2c1,cell-free assay,,competition with immobilised ligand,1 µM,remaining binding,100%
Nc1ncnc2occ(-c3ccc(NC(=O)Nc4cc(C(F)(F)F)ccc4F)cc3)c12,cell-free assay,,,20 µM,remaining signal,0%
O=C1NC(=O)c2cc(Nc3ccc(F)cc3)c(Nc3ccc(F)cc3)cc21,cell-free assay,,,0.5 µM,remaining signal,95.5%
COc1cc(-c2cc(-c3ccc(N4CCNCC4)cc3)cnc2C)cc(OC)c1OC,enzyme activity,inhibitor,,0.1 µM,inhibition,3%
O=C(Nc1cnn(-c2csc(C(=O)NC3COC3)c2)c1)Nc1c(F)cccc1Cl,enzyme activity,inhibitor,,5 µM,remaining activity,93.8%
COc1cc2ncnc(Nc3ccc(Oc4ccccc4)cc3C)c2cc1OC,enzyme activity,inhibitor,,1 µM,inhibition,21%
Cc1nc(Cc2cccc(C(F)(F)F)c2)sc1-c1ccc(C(N)=O)nc1,cell-free assay,,competition with immobilised ligand,1 µM,remaining binding,100%
Cc1sc(C(=O)NC2COC2)cc1-n1cc(NC(=O)Nc2c(F)cccc2Cl)cn1,enzyme activity,inhibitor,,10 µM,remaining activity,91.7%
Cc1ccc(Nc2nccc(N(C)c3ccc4c(C)n(C)nc4c3)n2)cc1S(N)(=O)=O,enzyme activity,inhibitor,,10 µM,inhibition,81%
O=C(O)c1cc(-c2ccc(C3CCNCC3)cc2)c2ccc(-c3ccc(C(F)(F)F)cc3)cc2c1,cell-free assay,,competition with immobilised ligand,1 µM,remaining binding,100%
CCCS(=O)(=O)Nc1ccc(F)c(C(=O)c2c[nH]c3ncc(-c4ccc(Cl)cc4)cc23)c1F,enzyme activity,inhibitor,,1 µM,inhibition,< 20%
O=C(NCc1ncc(C(F)(F)F)cc1Cl)c1ccc2c(c1)C1(CCS(=O)(=O)CC1)[C@@H](C1CC1)N2S(=O)(=O)c1ccc(F)cc1,cell-free assay,,competition with immobilised ligand,1 µM,remaining binding,100%
CNC(=O)c1cc2c(Oc3ccc(NC(=O)C4(C(=O)Nc5ccc(F)cc5)CC4)cc3)ccnc2cc1OC,enzyme activity,inhibitor,radiometric,1 µM,inhibition,102%
